Most compounds without a hit are left out; they make up all but 1.9% or so of the library.
PLC-gamma1 inh: inhibitors of human phospholipase C gamma1; 370,000 tested, 0.84% active; purified PLC-gamma1, fluorogenic substrate, fluorescence; P19174; inhibition, % at 12.2 µM; AID 720700; in the data active = inhibition above about 9.5%
ARFGAP1 inhibitor: rat ARFGAP1 inhibition; Arfgap1-stimulated ARF1 GTP hydrolysis, GDP FP detection; inhibition, % at 16.5 µM; 360,000 tested, 0.26% active;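 active = inhibition above a per-plate limit, mean inhibition of low control wells plus 3 SD, cut at about 25% in these data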;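 note: 0% = DMSO wells with enzyme and 100% = wells lacking Arfgap1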
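Material: truncated rat Arfgap1 GAP domain; Incubation: compound-enzyme preincubation 20 min, reaction 120 min, detection 60 min, 25 °C; Read-out: percent inhibition of Arfgap1-stimulated GTP hydrolysis; Technique: FP, GDP Alexa 633 tracer displaced from anti-GDP antibody, 620/688 nm; Controls: No-Arfgap1 wells (100%) versus DMSO full-reaction wells (0%); Replication: single well per compound.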
PLCb3 inh: blocks human PLC-beta3 enzyme activity | Q01970 | Purified PLC-beta3, fluorogenic substrate, fluorescence | inhibition, % at 12.2 µM | 370,000 tested, 0.18% active | AID 720704;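 note: 0% = median of compound wells on plate and 100% = full blocker control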
ASAP1 GAP inh: inhibitors of human ASAP1 ArfGAP activity | 360,000 tested, 0.19% active | ASAP1-stimulated ARF1 GTP hydrolysis, GDP FP detection | Q9ULH1 | AID 624377 | inhibition, % at 16.5 µM; in the data active = inhibition above about 25%;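 note: 0% = vehicle with enzyme and substrate and 100% = no enzyme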
HGIII-sPLA2 inh: Inhibits HGIII-sPLA2 liposome hydrolysis, primary screen | Q9NZ20 | QFRET BODIPY PC-A2 liposome hydrolysis, fluorescence | inhibition, % at 12.2 µM | 370,000 tested, 0.56% active;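 active = inhibition above mean plus 3 SD of compounds lying within the high and low control bounds, cut at about 19% in these data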;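 note: 0% = median of test compound wells and 100% = no enzyme DMSO wells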
PLCg1 ctr: inhibits human PLC-gamma1 in PLC-beta3 counter-screen; shares compounds with PLC-gamma1 inh; purified PLC-gamma1, fluorogenic substrate, fluorescence; inhibition, % at 12.3 µM; 3,300 tested, 3.1% active; in the data active = inhibition above about 9.5%
PLCbeta3 conf: human PLC-beta3 inhibition, confirmation | purified PLC-beta3, fluorogenic substrate fluorescence | inhibition, % at 12.3 µM | shares compounds with PLC-gamma1 inh | 3,300 tested, 1% active
The depositor's hits bear a star; · = no result shown. Cut-off read from the data, not from the text of the source, unless noted: active = inhibition above about 11%; inactive = the rest.

SMILES	PLC-gamma1 inh	ARFGAP1 inhibitor	PLCb3 inh	ASAP1 GAP inh	HGIII-sPLA2 inh	PLCg1 ctr	PLCbeta3 conf
CCN1CC2=C(OC(N)=C(C#N)C2c2cccs2)/C(=C/c2cccs2)C1 (stereo not given)	-37	4	-57	7	2	·	·
NS(=O)(=O)c1ccc(CCNC(=O)C2CCCCN2S(=O)(=O)c2ccccc2)cc1 (stereo not given)	13*	-8	4	-2	-2	-6	-2
O=C(Nc1ccccc1N1CCCCC1)c1ccc(-c2cccc(Cl)c2)o1	13*	6	2	14	3	-117	-114
Cc1ccc(NC(=S)NNC(=O)Nc2ccccc2)cc1	4	-5	1	-2	1	·	·
N#Cc1c(NC(=O)CSc2nnnn2C2CCCCC2)sc2c1CCCC2	10*	4	3	12	5	-6	3
O=C(NC(=S)Nc1ccc(Cc2ccncc2)cc1)c1ccccc1Cl	5	4	3	1	7	·	·
CCOC(=O)N1CCN(C(=O)C[C@@H]2C[C@@]3(C(=O)OCC)CCC=C3N(Cc3ccc4c(c3)OCO4)C2=O)CC1	9.7*	2	-1	6	-2	-7	-3
CC(O)(c1cccc(F)c1)c1nc(-c2cccc(F)c2)cs1 (stereo not given)	11*	11	-3	9	-5	-2	0
Cc1cc(C)n2nc(SCC(=O)N3CCC(C(=O)O)CC3)nc2n1	9	-2	11*	3	-6	3	2
C/C(CC(=O)NC1CCCCC1)=N\NC(=O)c1ccccc1C	0	-2	-2	0	-4	·	·
COC(=O)C1CN(Cc2ccc(F)cc2)CCS(=O)(=O)N1Cc1ccc(OC)cc1 (stereo not given)	2	·	-4	·	10	·	·
CS(=O)(=O)N(CC(=O)NCCSCc1ccccc1Cl)c1ccc(F)cc1	13*	-2	0	1	2	-4	-2
COc1ccc(C[C@H]2CN3C(=NC[C@@H]3C(C)C)N2C[C@H](C)NC(=O)c2ccc(C)c(Br)c2)cc1	6	-2	5	13	1	·	·
CC(NC(=O)Cn1nc(-c2ccccc2)c2ccccc2c1=O)c1ccccc1 (stereo not given)	1	-1	4	5	-4	·	·
CN1CC=C(c2ccccc2)N(c2ccc(Cl)cc2)C1=O	4	·	3	·	-10	·	·
N#Cc1cccc(OC[C@@H](O)CN2CCC(C(O)(c3ccccc3)c3ccccc3)CC2)c1	2	·	3	·	-10	·	·
COc1ccc(NC(=O)N2CCCC2C(=O)Nc2cccc(C)c2C)cc1 (stereo not given)	12*	7	6	3	14	-4	-3
Cc1ccc(C(=O)N(C)[C@H]2C[C@H]3c4[nH]c5c(-c6ccc7c(c6)OCO7)cccc5c4CCN3C[C@H]2[C@H](C)O)cc1	-5	·	-2	·	3	·	·
COc1ccc(C(=O)CSc2nnc(-c3n[nH]c4c3CCC4)n2N)cc1OC	5	·	5	·	-4	·	·
ONC(=Nc1ccc(Cl)cc1)c1ccccc1	-2	-9	12*	-5	-3	-6	12*
CC1=NN(c2ccccc2)C(=O)C1N=Nc1ccccc1 (stereo not given)	1	-3	1	2	4	·	·
CC12CCC(=O)C=C1CCC1C2C(O)CC2(C)C1CCC2(O)C(=O)CO (stereo not given)	11*	0	-2	3	14	-6	1
O=[N+]([O-])c1cccnc1SCc1ccccc1	15*	6	0	-6	10	2	0
COc1ccc(NC(=O)CSc2nnnn2-c2ccc(OC)cc2)cc1	11*	-3	1	14	9	0	2
CN(C)c1nc2c(c(=O)[nH]c(=O)n2C)n1Cc1ccccc1Br	11*	7	11	12	1	-4	-2
SMILES	PLC-gamma1 inh	ARFGAP1 inhibitor	PLCb3 inh	ASAP1 GAP inh	HGIII-sPLA2 inh	PLCg1 ctr	PLCbeta3 conf
COC(=O)c1cc(-c2cccc3c2sc2ccccc23)c(=O)n2c1CCC2	41*	·	-5	·	12	-35	-28
C(=N\N(c1ccccc1)c1ccccc1)/c1ccc2c(c1)OCO2	-11	3	-13	-4	7	·	·
Cc1ccc(OC2CCN(C(=O)[C@@H](Cc3ccccc3)NC(=O)[C@H]3O[C@@H](n4ccc(=O)[nH]c4=O)[C@H](O)[C@@H]3O)CC2)cc1	1	1	6	-6	-10	·	·
COc1ccc(CNC(=O)C(C)Cc2ccccc2)cc1O (stereo not given)	12*	4	7	-7	3	-5	-3
CCCn1c(=O)c2c(nc3n2CCN3Cc2ccco2)n(C)c1=O	-1	14	-5	10	3	·	·
Cc1nc2ccccn2c1C(=O)NCc1ccc2c(c1)OCO2	10*	-3	0	0	0	-5	-2
COc1ccc(S(=O)(=O)NCc2ccc(C(=O)O)cc2)cc1	3	-2	4	2	9	·	·
Cc1ccc(COc2coc(CO)cc2=O)cc1	8	7	12*	8	0	-7	-3
CCN(c1ccccc1)S(=O)(=O)c1ccc(Cl)c(C(=O)NCC2CCCO2)c1 (stereo not given)	12*	-11	-3	3	-5	-6	-2
CCOC(=O)[C@@]12CN(C(=O)OC(C)(C)C)CC=C1N(Cc1ccc(OC)cc1)C(=O)[C@H]2CC(=O)N1CCSCC1	0	·	1	·	0	·	·
NC(=O)c1ccc(NC(=O)COC(=O)C2CCN(S(=O)(=O)c3cccs3)CC2)cc1	5	4	-3	-6	-2	·	·
O=C1CN(C(=O)COC(=O)c2cccc(Br)c2)c2ccccc2N1	14*	2	-10	-12	-3	-2	-1
Cc1ccccc1C(=O)N1CCC(Oc2cccnc2)CC1	1	·	-3	·	-1	·	·
COc1ccc(OC)c(S(=O)(=O)NC(=O)C2(C)CCN2C(=O)CC2CCCC2)c1 (stereo not given)	11*	-5	4	-2	18	-5	-2
CCCCc1ccc2nc(NC(=O)c3cccs3)sc2c1	-68	·	-105	·	-29	·	·
Cc1ccc(C(=O)CCC(=O)Nc2ccc(Cl)c(S(=O)(=O)Nc3cccc(Cl)c3)c2)cc1	11*	9	2	-1	-40	-2	-9
COc1ccc(/C=C2\CC3(OC(=O)C4CCCC4)CCCN2C3)cc1 (stereo not given)	0	·	-4	·	5	·	·
O=C(COC(=O)c1c(Cl)cccc1Cl)Nc1cc(Cl)ccc1Oc1ccccc1	11*	-7	4	4	3	-6	-6
C[N+](C)(C)CCOC(N)=O	11*	2	0	0	10	-7	-1
COc1ccc(NC(=S)NNC(=O)COc2ccc(Cl)cc2Cl)cc1	1	10	4	11	13	·	·

Screening results as filed in PubChem.
